Calb FLC = C. albicans growth modulation with fluconazole; 0.57% of 300,000 active; growth inhibition, % (test concentration not listed); C. albicans CaCi-2 (fluconazole-resistant clinical isolate) + fluconazole, Alamar Blue growth, 48 h; AID 1979;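 active = growth inhibition above about 58% in most replicates, limit read from the data, passing the limit was not always enough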;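 also: all wells also contain fluconazole at 8 µg/ml as a sub-toxic cotreatment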
MC4R ag barr = human MC4R agonism via beta-arrestin | P32245 | U2OS MC4R beta-arrestin complementation, luminescence; percent of melanotan II response, DMSO zero | activation, % at 8.9 µM | 0.98% of 360,000 active | AID 540308;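 active = activation above a per-plate cutoff, the mean activation of sample wells on that plate plus 3 SD, cut at about 8% in these data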
Target sequence (P32245 whole entry, looked up): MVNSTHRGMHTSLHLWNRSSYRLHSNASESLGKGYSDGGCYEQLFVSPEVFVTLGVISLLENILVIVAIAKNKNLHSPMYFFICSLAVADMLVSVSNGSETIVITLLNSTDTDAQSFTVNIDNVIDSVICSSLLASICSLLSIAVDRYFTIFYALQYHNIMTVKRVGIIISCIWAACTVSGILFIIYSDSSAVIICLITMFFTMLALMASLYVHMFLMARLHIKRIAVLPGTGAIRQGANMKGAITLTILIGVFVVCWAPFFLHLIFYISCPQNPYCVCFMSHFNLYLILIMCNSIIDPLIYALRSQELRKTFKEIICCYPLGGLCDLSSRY
H9c2 TAG inh = inhibitors of triacylglycerol accumulation | H9c2 cells, Nile Red lipid (TAG) fluorescence; cells loaded with 200 µM oleic acid | inhibition, % at 12.5 µM | 0.66% of 230,000 active;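 active = pattern-corrected inhibition of lipid staining of at least 50% with the nuclear-stain viability signal not falling by more than 50%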
GalR3 antagonist = human GalR3 antagonism; O60755; HEK293 GalR3-CNG cAMP membrane potential fluorescence; galR3 body fused to GalR1 C-terminus; inhibition, % at 3 µM; 0.44% of 360,000 active; AID 651719;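 active = inhibition above the screen-wide average plus 3 SD, cut at about 13% in these data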;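 also: forskolin and galanin both at EC90 stimulate the cells; cAMP rise reported by CNG channel membrane potential dye signal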
Target sequence (O60755 1-299 limits assumed): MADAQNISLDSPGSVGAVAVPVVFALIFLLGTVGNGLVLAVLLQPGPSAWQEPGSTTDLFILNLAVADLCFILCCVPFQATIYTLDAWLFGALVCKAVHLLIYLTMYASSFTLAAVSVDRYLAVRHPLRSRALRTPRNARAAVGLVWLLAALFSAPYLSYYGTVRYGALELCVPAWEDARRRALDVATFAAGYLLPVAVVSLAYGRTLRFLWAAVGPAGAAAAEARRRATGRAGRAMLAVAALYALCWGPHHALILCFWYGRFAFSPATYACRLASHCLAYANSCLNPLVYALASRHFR
MC4R antag cAMP = antagonists of human melanocortin 4 receptor (MC4R). P32245. MC4R-expressing cells, MTII-stimulated cAMP, LANCE TR-FRET. inhibition, % at 6.5 µM. 0.48% of 360,000 active. AID 540295;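 active = inhibition above its plate's cutoff, the mean of tested wells on that plate plus 3 SD, cut at about 29% in these data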
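Material – human MC4R-expressing U2OS cells · Repeats – no replicates · Detection – TR-FRET with Eu-cAMP and labeled anti-cAMP, 671 nm · Times – compound 30 min, challenge 1 h, detection 1 h · Compound – single nominal compound dose of 6.5 µM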
Efflux pump inh = inhibitors of Candida antifungal efflux pumps expressed in yeast; S. cerevisiae Candida pump triplex, Nile Red efflux; inhibition, % at 10 µM; 0.44% of 330,000 active;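 active = plate passing quality check with inhibition over a set limit, or well fluorescence over plate mean plus 4 SD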;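 also: Nile Red retained in pooled yeast measured as flow cytometry median fluorescence; higher means more Nile Red kept so more efflux inhibition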
Each line names hits and unclear results; the compound was inactive in the other large screens. Hits are enriched below; roughly 2.9% of the tested compounds scored in any of these assays.

CCOc1ccc(/C=C/C2=NNC(=O)CC2)cc1	none
CC1(C(=O)Nc2cccc(Oc3ccccc3)c2)CCN1C1Cc2ccccc2C1 (configuration not stated)	none (no result: Calb FLC, Efflux pump inh)
COc1cc(/C=C(/C#N)c2nc3ccccc3[nH]2)ccc1Oc1ncccc1[N+](=O)[O-]	MC4R ag barr 14 (no result: H9c2 TAG inh)
CCCC(=O)NC(c1ccc(OC)cc1)c1ccc2cccnc2c1O (configuration not stated)	Calb FLC 101.8
CCC(C(=O)NCc1ccccc1)n1c(CSCCOc2ccccc2)nc2ccccc21 (configuration not stated)	none (no result: Calb FLC, MC4R ag barr, H9c2 TAG inh, MC4R antag cAMP, Efflux pump inh)
COc1cccc(C(=O)N2CCC[C@@H]2C(=O)N2CCC[C@H]2C(=O)NCc2ccccc2)c1	none (no result: Calb FLC, MC4R ag barr, H9c2 TAG inh, MC4R antag cAMP, Efflux pump inh)
O=C(CNC(=O)c1ccccc1)OC(C(=O)O)c1ccc(F)cc1 (configuration not stated)	none (no result: Calb FLC, Efflux pump inh)
CC(C)n1c(CNC(=O)c2ccccc2F)nnc1SCC(=O)NC1CCCCC1	none (no result: Calb FLC, Efflux pump inh)
O=C(Nc1cccc(-c2nc3ccccc3o2)c1)c1cccnc1	none
CCOC(=O)/C(=C\c1ccc(Cl)cc1)c1nc2sc(C)c(C)c2c(=O)[nH]1	GalR3 antagonist 13.5 (no result: H9c2 TAG inh)
CCCc1cnc(NCCNCC(O)COc2ccc(Cl)c(Cl)c2)nc1 (configuration not stated)	MC4R ag barr 8.4
Cc1cc(C)cc(-n2nnnc2SCC(=O)Nc2nc(-c3ccc(F)cc3)cs2)c1	MC4R ag barr 30 (no result: H9c2 TAG inh)
CCCCS(=O)(=O)/C=C\C=C/S(=O)(=O)CCCC	H9c2 TAG inh 87.9 (no result: GalR3 antagonist)
Cc1cc(C)cc(NS(=O)(=O)CCCS(=O)(=O)Nc2cc(C)cc(C)c2)c1	MC4R ag barr 19 (no result: Calb FLC, Efflux pump inh)
CCOc1ccccc1OCCCC(=O)N1CCN(S(=O)(=O)c2ccccc2C#N)CC1	none (no result: Calb FLC, Efflux pump inh)
C[C@H](O)[C@@H]1C(=O)N2CCc3c([nH]c4c(-c5ccccc5)cccc34)[C@@H]2C[C@@H]1N(C)CC1CCCCC1	none (no result: Calb FLC, MC4R ag barr, H9c2 TAG inh, MC4R antag cAMP, Efflux pump inh)
COC(=O)c1cccc(NC(=O)Nc2ccc(Cl)cc2Cl)c1	MC4R ag barr 9.0
COCCn1cnnc1SCC(=O)Nc1cc(OC)c([N+](=O)[O-])cc1C	Calb FLC 114
Cc1ccc(C(=O)c2oc3nc(C)cc(C)c3c2N)cc1	Calb FLC 121
CCCCNC(=O)C[C@H]1C[C@@]2(C(=O)OC)C(=C[C@H](C(C)C)O[C@@H]2C2CC2)N(Cc2ccccc2)C1=O	none (no result: Calb FLC, MC4R ag barr, H9c2 TAG inh, MC4R antag cAMP, Efflux pump inh)
O=C(COC(=O)CCc1c[nH]c2ccccc12)Nc1ccc([N+](=O)[O-])cc1	MC4R ag barr 8.6 (no result: H9c2 TAG inh)
CCc1cc2cc(C(=O)Nc3ccc(F)cc3)sc2s1	none
C[C@@H]1CN([C@H](C)CO)C(=O)c2cc(Br)cnc2O[C@H]1CN(C)Cc1ccccc1F	none (no result: Calb FLC, MC4R ag barr, H9c2 TAG inh, MC4R antag cAMP, Efflux pump inh)
CC(=O)Nc1cncc(-c2ccccc2F)n1	none (no result: Calb FLC, Efflux pump inh)
Oc1c(C(Nc2cccc(C(F)(F)F)c2)c2cccnc2)ccc2cccnc12 (configuration not stated)	Calb FLC 96.4 (no result: H9c2 TAG inh)
CCn1c(=O)c(C(=O)NCc2cccnc2)c(O)c2ccccc21	Calb FLC 94.2
CC(C)(C)c1cc(NC(=O)Nc2ccccc2OC(F)(F)F)no1	MC4R ag barr 8.7 (no result: H9c2 TAG inh)
O=C(CCC(=O)OCc1ccc(C(=O)Oc2ccc(Cl)cc2)cc1)Nc1ccccc1	MC4R ag barr 9.6 (no result: H9c2 TAG inh)
CCCCCCCCN1C(=O)[C@H](CC(=O)NCCCN2CCCC2=O)C[C@@]2(C(=O)OC)CCCCC=C12	none (no result: Calb FLC, MC4R ag barr, H9c2 TAG inh, MC4R antag cAMP, Efflux pump inh)
O=S1(=O)N=C(Nc2ccc(N3CCOCC3)cc2)c2ccccc21	Calb FLC 86 (no result: H9c2 TAG inh)
O=[N+]([O-])c1nccn1CC(O)CCN1CCOCC1 (configuration not stated)	none (no result: Calb FLC, MC4R ag barr, H9c2 TAG inh, MC4R antag cAMP, Efflux pump inh)
CCOc1cc(C2C3=C(CCCC3=O)Nc3ccc4ncccc4c32)ccc1O (configuration not stated)	Calb FLC inconclusive (no result: H9c2 TAG inh)
COc1cc(/C=N\NC(=O)c2ccc(C)nc2)ccc1OC(=O)c1cccc(F)c1	MC4R ag barr 9.1 (no result: H9c2 TAG inh)
Cc1ccccc1[C@]1(C)ON(c2ccccc2C(F)(F)F)C1=O	none (no result: Calb FLC, MC4R ag barr, H9c2 TAG inh, GalR3 antagonist, MC4R antag cAMP)
CCC(=O)NC(c1ccc(OC)cc1)c1cc(Cl)c2cccnc2c1O (configuration not stated)	Calb FLC 103.6
O=C(c1ccc(Cl)c([N+](=O)[O-])c1)N(Cc1ccccc1)C1CCS(=O)(=O)C1 (configuration not stated)	none (no result: H9c2 TAG inh)
CC(=O)c1cccc(OCC(O)CNCCc2ccc(Cl)cc2)c1 (configuration not stated)	none (no result: Calb FLC, H9c2 TAG inh)
Cc1ccc(C(c2cc(Cl)c3cccnc3c2O)N2CCN(C)CC2)cc1 (configuration not stated)	Calb FLC 88 (no result: H9c2 TAG inh, GalR3 antagonist)
O=C(CNS(=O)(=O)c1ccc(Br)s1)NCC1COc2ccccc2O1 (configuration not stated)	Calb FLC 88.0 (no result: H9c2 TAG inh)
O=C(N/N=C/c1cc([N+](=O)[O-])ccc1O)c1ccc(COc2ccc3c(c2)CCC3)o1	Calb FLC 93
O=C(N/N=C/c1cc([N+](=O)[O-])ccc1O)C1C2CCCCC21 (configuration not stated)	Calb FLC 101 (no result: MC4R ag barr, H9c2 TAG inh, GalR3 antagonist, MC4R antag cAMP)
CC1(C(=O)NS(=O)(=O)c2ccc(Cl)s2)CCN1C(=O)C1(c2ccccc2)CCCC1 (configuration not stated)	none (no result: Calb FLC, Efflux pump inh)
COc1cc(C(O)c2nc(-c3cc4ccccc4o3)cs2)ccc1F (configuration not stated)	none (no result: Calb FLC, Efflux pump inh)
COC(=O)[C@]12C[C@H](CC(=O)N3CCOCC3)C(=O)N(CCC3=CCCCC3)C1=C[C@H](C(C)(C)C)O[C@@H]2C	none (no result: Calb FLC, MC4R ag barr, H9c2 TAG inh, MC4R antag cAMP, Efflux pump inh)
CC1CCCN(Cc2c(O)ccc3c(=O)c(-c4nc5ccccc5s4)c(N)oc23)C1 (configuration not stated)	Calb FLC 81.0 (no result: H9c2 TAG inh)
CCCCC(=O)Nc1ncc([N+](=O)[O-])s1	Calb FLC 83
O=C(Nc1cccc(Cl)c1)c1nc[nH]c1C(=O)NCCCCNC(=O)c1[nH]cnc1C(=O)Nc1cccc(Cl)c1	H9c2 TAG inh 65 (no result: Calb FLC)
CCCCCCCCN1C(=O)[C@H](CC(=O)N2CCOCC2)C[C@@]2(C(=O)OC)CCCCC=C12	none (no result: Calb FLC, MC4R ag barr, H9c2 TAG inh, MC4R antag cAMP, Efflux pump inh)
O=C(CNc1ccccc1F)N/N=C/C1CC=CCC1 (configuration not stated)	Calb FLC 123
O=C(CC[C@H]1O[C@@H](n2cnc3c(NC(=O)c4ccccc4)ncnc32)[C@H](O)[C@@H]1O)NCCCN1CCCC1=O	none (no result: Calb FLC, MC4R ag barr, H9c2 TAG inh, MC4R antag cAMP, Efflux pump inh)
NCC(c1ccc(Cl)cc1Cl)c1c[nH]c2ccccc12 (configuration not stated)	Calb FLC 80 (no result: H9c2 TAG inh)
COC(=O)c1ccc(C(=O)OC)c(NC(=O)CSc2cccc[n+]2[O-])c1	Calb FLC 113 (no result: H9c2 TAG inh)
NC(=S)NNc1cccc(Cl)c1	Calb FLC 85
Cc1ccc(NC2C(=O)NC(=O)NC2=O)cc1	none (no result: Calb FLC, Efflux pump inh)
CCc1nc(Nc2ccncc2)c2oc3ccccc3c2n1	Calb FLC 85 (no result: H9c2 TAG inh)
CCN(CC)c1ccc2cc(S(=O)(=O)c3ccc(C)cc3)c(=O)oc2c1	Calb FLC 101 (no result: H9c2 TAG inh)
O=C(O)CNC(=S)N(Cc1ccc(F)cc1)C1CCCCC1	none
O=C(O)c1ccc(NC(=S)NC(=O)c2ccc(-c3ccccc3)cc2)cc1	Calb FLC 84
Cc1ccc2nc(N(CCCN(C)C)C(=O)COc3ccc(Cl)cc3)sc2c1	MC4R ag barr 8.8

Screening results from PubChem BioAssay.
